Read-outs that look alike come from different tables or passages of the source.
Key:
[1] = system: C×46 hemichannels and Panx1 channels; conditions: oocytes; ref Bruzzone et al, 2006; cited from earlier work
[2] = target: T1, mPanx1-GFP (Mus musculus, UniProt Q9JIP4); assay: Whole cell patch clamp of depolarization-induced; type: cell-based
Summary of the method: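 Neuro2A cells in DMEM with 10% FCS, lipofectamine-transfected with mPanx1-GFP, recorded 24–36 h after replating. Whole-cell clamp at room temperature, held at −60 mV. Pipette CsCl/EGTA with 1 mM ATP. Currents evoked by 10-s ramps from −60 to +100 mV at 20-s intervals; kinetics from +100 mV current over 8.5 min. Test compound superfused at 1 nM–1 mM, washed out after a stable plateau. Dose-response curves; timing by ANOVA with Dunnett's test.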

[3] = system: murine erythrocytes; conditions: ref Skals et al, 2009; cited from earlier work
[4] = system: astrocytes; conditions: nanomolar concentrations, ref Suadicani et al, 2006; cited from earlier work
[5] = system: human erythrocytes; conditions: ref Skas et al, 2009; cited from earlier work
[6] = system: Panx1; conditions: nanomolar concentrations, astrocytes; ref Iglesias et al, 2008, 2009; cited from earlier work
[7] = system: adenosine receptors; conditions: ref Weiss et al., 2003; cited from earlier work
[8] = target: untagged mPanx1 (Mus musculus, UniProt Q9JIP4); type: cell-based
Summary of the method: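 Neuro2A cells transfected with untagged mPanx1 construct. Whole-cell recording at room temperature on cells held at −60 mV, with pH 7.4 external and CsCl/EGTA/ATP pipette solutions. Channels activated by 10-s voltage ramps from −60 to +100 mV. Test compound superfused during ramps, then washed out to test reversibility.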

[9] = target: T1, mPanx1-GFP; assay: Inside-out single channel patch clamp on Rin-m cells transfected with Panx1-GFP; type: cell-based; conditions: for Effect on open time of Panx1-GFP channel: inside-out patch
Summary of the method: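 Rin-m cells grown in RPMI with 5% fetal calf serum, under passage 20. Transfected overnight with 2 μg mPanx1-GFP via lipofectamine, then replated 24–36 h. Inside-out single-channel recordings at room temperature on brightly fluorescent cells. Bath pH 7.4 NaCl/Hepes; pipette CsCl/EGTA with 1 mM ATP. Test compound perfused 20 s, then washed out. Mean channel open time compared before, during and after.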

[10] = 100 nM, listed as mefloquine from Bioblocks
[11] = 100 nM, listed as mefloquine from Sigma

T1 sequence (Q9JIP4 whole entry, the tested form may be a part): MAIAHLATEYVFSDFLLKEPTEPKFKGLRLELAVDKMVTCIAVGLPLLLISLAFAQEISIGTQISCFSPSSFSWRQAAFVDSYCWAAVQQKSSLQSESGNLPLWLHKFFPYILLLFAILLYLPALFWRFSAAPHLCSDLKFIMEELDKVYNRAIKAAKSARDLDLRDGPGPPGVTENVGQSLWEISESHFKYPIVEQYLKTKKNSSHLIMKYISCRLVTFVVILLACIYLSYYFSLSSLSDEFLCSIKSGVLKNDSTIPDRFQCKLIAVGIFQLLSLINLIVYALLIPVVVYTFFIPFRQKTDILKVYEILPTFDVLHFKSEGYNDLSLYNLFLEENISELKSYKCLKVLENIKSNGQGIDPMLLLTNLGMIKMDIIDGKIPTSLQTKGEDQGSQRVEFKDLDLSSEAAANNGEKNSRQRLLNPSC
untagged mPanx1, sequence (Q9JIP4 whole entry, the tested form may be a part): as above

CC1(C)[C@@H](OC(=O)CCC(=O)O)CC[C@]2(C)[C@H]3C(=O)C=C4[C@@H]5C[C@@](C)(C(=O)O)CC[C@]5(C)CC[C@@]4(C)[C@]3(C)CC[C@@H]12 [carbenoxolone]
Difference in potency for blockade between C×46 hemichannels and Panx1 channels [1]: 5–10 fold

O[C@H](c1cc(C(F)(F)F)nc2c(C(F)(F)F)cccc12)[C@H]1CCCCN1 [(−)-threo-(11R/2′R)-mefloquine]
Effect on Panx1-GFP currents evoked by depolarizing voltage ramps ([2]; 1μM): prevented
Time required for 50% blockade of Panx1 currents ([2]; applied at 10μM): 1.5 min

O=C(O)c1ccccc1Nc1cccc(C(F)(F)F)c1 [flufenamic acid]
Difference in potency for blockade between C×46 hemichannels and Panx1 channels [1]: 5–10 fold

OC(c1cc(C(F)(F)F)nc2c(C(F)(F)F)cccc12)C1CCCCN1 (centres unmarked) [mefloquine]
Concentration required for prevention of HIyA-induced hemolysis [3]: above 10 μM
Effect on dye uptake evoked by P2X7 receptor stimulation [4]: block
Concentration required for prevention of HIyA-induced hemolysis [5]: above 10 μM
Effect on depolarization- and BzATP-evoked Panx1 currents [6]: inhibit

OC(c1cc(C(F)(F)F)nc2c(C(F)(F)F)cccc12)C1CCCCN1 (single isomer, unassigned; (-)) [(−)-erythro- enantiomer, (−)-erythro-(11S/2′R)-MFQ]
Binding to adenosine receptors [7]: bind

OC(c1cc(C(F)(F)F)nc2c(C(F)(F)F)cccc12)C1CCCCN1 (racemic) [(±)-erythro-(R*/S*)-mefloquine]
Effect on untagged Panx1 currents ([8]; 10 nM): similarly reduced
Effect on untagged Panx1 currents [8, 10]: similarly reduced
Effect on untagged Panx1 currents [8, 11]: not affected
Effect on untagged Panx1 currents ([8]; 1μM): not affected
Time required for 50% blockade of Panx1 currents [2]: 1.5 min
Effect on Panx1-GFP currents evoked by depolarizing voltage ramps ([2]; 10 nM): similarly reduced
Effect on Panx1-GFP currents evoked by depolarizing voltage ramps ([2]; 100 nM): substantially reduced
Time at which current amplitudes were significantly reduced compared to control ([2]; 100 nM, currents at +100mV): 1.5 min
Effect on Panx1-GFP currents evoked by depolarizing voltage ramps [2, 10]: similarly reduced
Effect on Panx1-GFP currents evoked by depolarizing voltage ramps [2, 11]: not affected
Effect on Panx1-GFP currents evoked by depolarizing voltage ramps ([2]; 1μM): not affected
Effect on Panx1-GFP currents evoked by depolarizing voltage ramps ([2]; 100μM): only minimally blocked
Time required for 50% blockade of Panx1 currents ([2]; applied at 100nM): 0.5 min
Times less potent than erythro-mefloquine racemate from the two other sources ([2]; compared with Bioblocks and NCI-NIH racemate): 10,000 times
Effect on open time of Panx1-GFP channel ([9]; 100nM perfused for 20 seconds): decreased
Effect on open time of Panx1-GFP channel ([9]; 1 μM): did not appreciably affect
Mean open time of Panx1 channel after washout ([9]; after washout of 100nM): restored

From article PMC2854254 (Cell communication & adhesion, 2009)
